The source made the active and inactive calls. No cut-off for these calls is given here.
What was measured:
U-87 MG [1] = assay: Induction of oxidative stress in human U87 cells assessed as increase in redox level at cytotoxic IC50 measured after 5 hrs by H2DCFDA dye based fluorescence assay relative to control; format: functional, U-87MG ATCC
How it was run: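 Cells grown overnight, exposed to IC50 for 5 hrs at 37°C with negative, positive (H2O2) and blank controls, plus solvent baseline. Pelleted, loaded with 2 µM H2DCFDA for 30 min at 37°C, washed, resuspended in warm medium, 20 min at room temperature. Fluorescence read at ex 485/em 535 nm.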

LN-229 [2] = assay: Cell cycle arrest in human LN229 cells assessed as accumulation at G1/S-phase at cytotoxic IC50 measured after 48 hrs by propidium iodide staining based fluorescence cell imaging analysis; format: functional
How it was run: (§1)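 Cell cycle by PI staining. Cells seeded at 1×10^6 and grown overnight at 37°C, 5% CO₂, then exposed for 48hrs at their IC₅₀ concentration, with DMSO and cisplatin controls. Cells were trypsinized, washed in cold PBS and fixed in 70% ethanol at 4°C for 30 min. They were stained with PI in Triton X-100/RNase for 15 min at 37°C and imaged by fluorescence microscopy. Reported as mean ± S.E.M of triplicates.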

MEF = assay: Cytotoxicity against MEF assessed as cell death at 100 uM measured after 48 hrs by trypan blue dye-based cell counting analysis; conditions: mouse
U-87 MG [3] = assay: Induction of apoptosis in human U87 cells assessed as change in ERN1 gene expression at cytotoxic IC50 measured after 48 hrs […] relative to control; format: functional, U-87MG ATCC
How it was run: (§2)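 U87 cells grown in MEM with 10% FBS at 37°C, 5% CO2. Cells exposed to IC50 of test compound for 48 hrs, alongside untreated and cisplatin controls, each condition in triplicate. RNA isolated and profiled; differential expression called with DESeq2 (q-value < 0.05, fold change > 1.5), fold change versus untreated.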

U-87 MG [4] = assay: Induction of DNA damage in human U87 cells assessed as change in DTL gene expression at cytotoxic IC50 measured after 48 hrs […] relative to control; format: functional, U-87MG ATCC
How it was run: (§3)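 U87 expression profiling. Cells incubated 48hrs at 37°C, 5% CO₂ with the IC₅₀ concentration, alongside a cisplatin and an untreated control, in triplicate. RNA was isolated by one common protocol and profiled. DEGs were called with DESeq2 (q < 0.05, fold change > 1.5) and expressed as fold change versus untreated.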

[5] = Inhibition of RTK/PI3K/AKT/mTOR signaling in human U87 cells assessed as up regulation of ZNF395 gene expression at cytotoxic IC50 measured after 48 hrs relative to control; format: cell-based; conditions: U-87MG ATCC
U-87 MG [6] = assay: Cytotoxicity against human U87 cells assessed as reduction in cell proliferation measured after 48 hrs by trypan blue dye-based cell counting analysis
U-87 MG [7] = assay: Induction of DNA damage in human U87 cells assessed as change in TRIAP1 gene expression at cytotoxic IC50 measured after 48 hrs […] relative to control; format: functional, U-87MG ATCC; how it was run: as §2
[8] = Inhibition of RTK/PI3K/AKT/mTOR signaling in human U87 cells assessed as up regulation of neuron navigator 1 gene expression at cytotoxic IC50 measured after 48 hrs relative to control; format: cell-based
U-87 MG [9] = assay: Induction of apoptosis in human U87 cells assessed as change in JUN gene expression at cytotoxic IC50 measured after 48 hrs […] relative to control; format: functional, U-87MG ATCC; how it was run: as §2
[10] = Inhibition of RTK/PI3K/AKT/mTOR signaling in human U87 cells assessed as up regulation of single Ig and TIR domain containing gene expression at cytotoxic IC50 measured after 48 hrs relative to control; format: cell-based; conditions: U-87MG ATCC
[11] = Inhibition of RTK/PI3K/AKT/mTOR signaling in human U87 cells assessed as up regulation of lemur tyrosine kinase 3 gene expression at cytotoxic IC50 measured after 48 hrs relative to control; format: cell-based; conditions: U-87MG ATCC
U-87 MG [12] = assay: Induction of DNA damage in human U87 cells assessed as change in PIDD1 gene expression at cytotoxic IC50 measured after 48 hrs […] relative to control; format: functional, U-87MG ATCC; how it was run: as §3
[13] = Inhibition of RTK/PI3K/AKT/mTOR signaling in human U87 cells assessed as up regulation of KLF7 gene expression at cytotoxic IC50 measured after 48 hrs relative to control; format: cell-based; conditions: U-87MG ATCC
How it was run: (§4)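 Cells were exposed for 48hrs at 37°C in humidified 5% CO₂ to the compound at its previously determined IC₅₀, with Cisplatin at its IC₅₀ and an untreated negative control alongside. Each condition was run in triplicate. RNA was isolated from all samples by the same protocol. Genes were called differentially expressed by DESeq2 at q-value < 0.05 and fold change > 1.5.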

[14] = Inhibition of RTK/PI3K/AKT/mTOR signaling in human U87 cells assessed as down regulation of HELLS gene expression at cytotoxic IC50 measured after 48 hrs relative to control; format: cell-based; conditions: U-87MG ATCC; how it was run: as §2
[15] = Inhibition of RTK/PI3K/AKT/mTOR signaling in human U87 cells assessed as up regulation of solute carrier family 11 member 2 gene expression at cytotoxic IC50 measured after 48 hrs relative to control; format: cell-based; conditions: U-87MG ATCC
[16] = Inhibition of RTK/PI3K/AKT/mTOR signaling in human U87 cells assessed as up regulation of proline-serine-threonine phosphatase interacting protein 2 gene expression at cytotoxic IC50 measured after 48 hrs relative to control; format: cell-based; conditions: U-87MG ATCC
[17] = Inhibition of RTK/PI3K/AKT/mTOR signaling in human U87 cells assessed as up regulation of QSOX2 gene expression at cytotoxic IC50 measured after 48 hrs relative to control; format: cell-based; conditions: U-87MG ATCC; how it was run: as §4
U-87 MG [18] = assay: Cell cycle arrest in human U87 cells assessed as accumulation at G1 phase at cytotoxic IC50 measured after 48 hrs by propidium iodide staining based fluorescence cell imaging analysis (reference value: 39.7%); format: functional, U-87MG ATCC; how it was run: as §1
LN-229 [19] = assay: Induction of apoptosis in human LN229 cells assessed as decrease in caspase-3/7 activation at cytotoxic IC50 measured after 5 hrs by caspase-glo 3/7 luminescence assay relative to control; format: functional; parameters: scale not given: the % may be the effect or the level left
How it was run: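 Cells grown overnight in 96-well format, then given IC50 for 5 hrs at 37°C, 5% CO2, with negative, positive and blank (medium+DMSO+dye) wells. Equilibrated 30 min at room temperature, Caspase-Glo 3/7 reagent added 1:1 in the dark, luminescence read at 1 hr. Fold change = (test−blank)/(control−blank). Triplicate measurements, at least two independent experiments.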

LN-229 [20] = assay: Cell cycle arrest in human LN229 cells assessed as decrease in accumulation at S-phase at cytotoxic IC50 measured after 48 hrs by propidium iodide staining based fluorescence cell imaging analysis; format: functional; how it was run: as §1
LN-229 [21] = assay: Cell cycle arrest in human LN229 cells assessed as decrease in accumulation at G2/M-phase at cytotoxic IC50 measured after 48 hrs by propidium iodide staining based fluorescence cell imaging analysis; format: functional; how it was run: as §1
U-87 MG [22] = assay: Cell cycle arrest in human U87 cells assessed as change in CDC6 gene expression at cytotoxic IC50 measured after 48 hrs […] relative to control; format: functional, U-87MG ATCC; how it was run: as §3
U-87 MG [23] = assay: Induction of apoptosis in human U87 cells assessed as change in FAS gene expression at cytotoxic IC50 measured after 48 hrs […] relative to control; format: functional, U-87MG ATCC; how it was run: as §2
[24] = Inhibition of RTK/PI3K/AKT/mTOR signaling in human U87 cells assessed as up regulation of RPL7L1 gene expression at cytotoxic IC50 measured after 48 hrs relative to control; format: cell-based; conditions: U-87MG ATCC; how it was run: as §4

For `CC(=O)C(=NNc1ccccc1C#N)C(C)=O`, the Activity (U-87 MG [1]) was 9.5%, the Activity (LN-229 [2]) was “Active” and the Activity (MEF) was under 20%. For the same molecule, the log2FC (U-87 MG [3]) was -1.369, the “fold change (FC)” value (U-87 MG [4]) was 1.519 and the log2FC [5] was 1.89. The IC50 (U-87 MG [6]) was 107 µM, the “fold change (FC)” value (U-87 MG [7]) was 2.018 and the log2FC [8] was 0.879. For the same molecule, the log2FC (U-87 MG [9]) was -3.064, the log2FC [10] was 0.676 and the log2FC [11] was 0.868. For the same molecule, the “fold change (FC)” value (U-87 MG [12]) was 2.467, the log2FC [13] was 1.91 and the log2FC [14] was -1.06. It also gave a log2FC [15] of 1.18, a log2FC [16] of 0.785 and a log2FC [17] of 0.599. For the same molecule, the Activity (U-87 MG [18]) was 47.7%, the Activity (LN-229 [19]) was 36.1% and the Activity (LN-229 [20]) was “Active”. For the same molecule, the Activity (LN-229 [21]) was “Active”, the “fold change (FC)” value (U-87 MG [22]) was 1.009 and the log2FC (U-87 MG [23]) was 3.514. The log2FC [24] was 0.536.

Source: ChEMBL document CHEMBL4316593 (Eur J Med Chem, 2019)
